The sample as a whole holds a higher share of hits than the screen did.
INS-1E ATP HTS – INS-1E beta cell protection from cytokine death; protection from cytokine-induced ATP loss, % at 10 µM; INS-1E cytokine-induced death, ATP luminescence, 48 h; normalised: neutral wells 0, positive control 100; 20,000 tested, 0.1% active; AID 488910;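 active = mean replicate protection from cytokine-induced ATP loss at least 50% and at least 75% of replicates each reaching 50%; inconclusive = meets only one of the two criteria, mean or replicate share; inactive = fails both the mean and replicate share criteria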
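Assay system: INS-1E rat cells / Quantity: 8000 cells per well / Medium: RPMI without phenol red, 5% FBS / Probe or stimulus: three-cytokine cocktail (IFN-γ, TNF-α, IL-1β) / Dosing: one compound concentration, pin transfer / Timing: 48 h co-treatment, 10 min post-lysis read / Technique: CellTiter-Glo luminescence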
A1 apoptosis 2 – blocks A1, raising caspase activity | 24,000 tested, under 10 active | caspase activation, % (concentration not given with the values) | MEF A1-2A-BIM cells, caspase-Glo luminescence, 3 h; percent of clofoctol response, DMSO zero; in the data active = caspase activation above about 5.9%; inconclusive = no clear call, values can overlap the other calls; inactive = below about 2.2%
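Evaluation: Caspase-3/7 activity from luminescence increase | Assay system: A1-2A-BIM mouse embryonic fibroblasts | Quantity: 2500 MEF cells/well | Medium: RPMI-1640 plus 10% FBS | Detection: Caspase-Glo 3/7 luminescence, 1 h at room temperature | Dosing: 50 nL compound per well, pinned | Timing: Cells settled overnight, compound exposure 3 h at 37 °C, 5% CO2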
T cruzi intra – blocks T. cruzi growth inside host cells. AID 651903. intracellular Trypanosoma cruzi in host cells, plate reader. activity score (inhibition), % at 5.01 µM. 22,000 tested, 4.9% active; in the data active = activity score above about 55%; inconclusive = no clear call, values can overlap the other calls;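 note: parasites and compound incubated about four days before reading; 0% = median of neutral control wells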
* marks the source's active call; other numbers are inactive results; ? = inconclusive; . = no result shown.

SMILES | INS-1E ATP HTS | A1 apoptosis 2 | T cruzi intra
C[C@H](CO)N1C[C@H](C)[C@H](CN(C)Cc2ccc3c(c2)OCO3)Oc2ccc(NC(=O)NC3CCCCC3)cc2C1=O | . | 0.2 | 56.2*
C[C@H]1CN([C@@H](C)CO)C(=O)Cc2cc(NC(=O)Nc3cccc4ccccc34)ccc2O[C@H]1CN(C)Cc1ccc(-c2ccccc2)cc1 | -44.8 | . | 4.3
C[C@@H]1CCCCO[C@H](CN(C)C(=O)Nc2ccc(C(F)(F)F)cc2)[C@@H](C)CN([C@H](C)CO)C(=O)c2cc(NC(=O)Nc3ccccc3)ccc2O1 | -29.1 | 0.8 | 57.1*
COc1ccc(O)c(/C=N/NC(=O)CCCCCCC(=O)Nc2ccccc2O)c1 | -9.4 | -0.8 | 7.8
Cc1noc(C)c1S(=O)(=O)Nc1ccc2c(c1)C(=O)N([C@@H](C)CO)C[C@H](C)[C@@H](CN(C)Cc1ccc(-c3ccccc3)cc1)O2 | -18.6 | . | 40.9
C[C@H]1CN([C@@H](C)CO)C(=O)c2cc(NS(=O)(=O)c3cccs3)ccc2O[C@@H]1CN(C)Cc1ccc(C(=O)O)cc1 | 5.2 | . | -12.5
Cc1ccc(S(=O)(=O)N(C)C[C@H]2Oc3c(NC(=O)c4cc(C)nn4C)cccc3C(=O)N([C@H](C)CO)C[C@@H]2C)cc1 | 9.8 | 0.2 | 54.1
C[C@@H]1CN([C@H](C)CO)C(=O)Cc2cc(NS(=O)(=O)c3ccccc3)ccc2O[C@H]1CN(C)Cc1ccc(Cl)c(Cl)c1 | -9.8 | -1.0 | 73.1*
C[C@@H]1CN([C@@H](C)CO)C(=O)Cc2cc(NC(=O)Cc3cn(C)c4ccccc34)ccc2O[C@H]1CN(C)Cc1ccc(Cl)c(Cl)c1 | . | -1.0 | .
Cc1ccc(S(=O)(=O)Nc2ccc3c(c2)C(=O)N([C@@H](C)CO)C[C@H](C)[C@@H](CN(C)Cc2ccc(-c4ccccc4)cc2)O3)cc1 | -5.2 | 0.0 | 78.4*
C[C@H](CO)N1C[C@H](C)[C@H](CN(C)C(=O)Nc2cccc3ccccc23)Oc2ncc(-c3cccc(F)c3)cc2C1=O | . | 0.1 | 31.8
C[C@H]1CN([C@@H](C)CO)C(=O)Cc2cc(N(C)C)ccc2O[C@@H]1CN(C)Cc1ccc(C(F)(F)F)cc1 | 1.7 | 1.1 | 73.8*
COC(=O)CCCCCCC(=O)N/N=C/[C@@H](O)[C@H](O)[C@H](O)CO | 5.0 | . | -18.9
C[C@@H]1CN([C@H](C)CO)C(=O)Cc2cc(NC(=O)NC3CCCCC3)ccc2O[C@H]1CN(C)Cc1ccc(Oc2ccccc2)cc1 | -29.4 | 0.6 | 64.5*
C[C@H](CO)N1C[C@H](C)[C@@H](CN(C)Cc2ccc(-c3ccccc3)cc2)Oc2c(NC(=O)CCCCCC(=O)Nc3ccccc3N)cccc2C1=O | -4.1 | 0.6 | 75.2*
C[C@@H]1CCCCO[C@@H](CN(C)CC2CCCCC2)[C@@H](C)CN([C@H](C)CO)C(=O)c2cc(NC(=O)Nc3cccc4ccccc34)ccc2O1 | -31.8 | . | 66.7*
C[C@@H]1CN([C@H](C)CO)C(=O)c2cc(NC(=O)Cc3cn(C)c4ccccc34)ccc2O[C@@H]1CN(C)Cc1ccc(Cl)c(Cl)c1 | -15.2 | . | 79.1*
C[C@@H]1CN([C@@H](C)CO)C(=O)Cc2cc(NS(C)(=O)=O)ccc2O[C@H]1CN(C)S(C)(=O)=O | . | 0.8 | .
COc1ccc(-c2cn(CC(=O)N3CCN(C)CC3)nn2)cc1OC | . | 0.4 | .
O=C(CCCCC(=O)N/N=C/c1cccnc1Br)NO | . | 1.2 | .
O=C(N/N=C/c1cn(S(=O)(=O)c2ccccc2)c2ccccc12)c1ccccn1 | 2.3 | 0.2 | 30.3
Cc1cc(C(=O)Nc2cccc3c2O[C@H](CN(C)CC2CC2)[C@H](C)CN([C@@H](C)CO)C3=O)n(C)n1 | -6.6 | 0.1 | 60.7*
CN(CCO)c1ccc(/C=N/NC(=O)c2cccc(C(=O)NO)c2)cc1 | -8.5 | -0.6 | -2.9
COc1ccc(S(=O)(=O)Nc2ccc3c(c2)CC(=O)N([C@H](C)CO)C[C@@H](C)[C@H](CN(C)Cc2ccc(C(=O)Nc4ccccc4N)cc2)O3)cc1 | . | -0.8 | .
COC(=O)CCCCCCC(=O)N/N=C/c1ccc(C)o1 | -3.7 | . | -4.5
SMILES | INS-1E ATP HTS | A1 apoptosis 2 | T cruzi intra
COC(=O)CCCCCCC(=O)N/N=C/c1coc2ccccc2c1=O | 11.3 | 0.5 | -4.3
O=C(NO)c1cccc(C(=O)N/N=C/c2ccc([N+](=O)[O-])c(O)c2)c1 | 2.6 | -1.2 | 4.8
O=C(NO)c1ccc(C(=O)N/N=C/c2ccc(O)c(F)c2)cc1 | 8.7 | . | -7.7
COc1ccc(S(=O)(=O)N(C)C[C@@H]2Oc3c(NC(=O)c4nc5ccccc5s4)cccc3C(=O)N([C@H](C)CO)C[C@H]2C)cc1 | -36.5 | -0.3 | 44.3
O=C(O)c1ccc(/C=N/NC(=O)c2ccccn2)cc1 | 4.7 | . | -18.2
C[C@H]1CN([C@@H](C)CO)C(=O)c2cc(NS(=O)(=O)c3cccs3)ccc2O[C@H]1CN(C)Cc1ccc(C(=O)Nc2ccccc2N)cc1 | -7.7 | . | 34.9
C[C@H]1CN([C@@H](C)CO)C(=O)Cc2cc(NC(=O)NC3CCCCC3)ccc2O[C@H]1CN(C)Cc1ccc(-c2ccccc2)cc1 | -34.8 | . | 67.3*
COC(=O)CCCCCCC(=O)NN=C1CCCCCC1 | -0.5 | 0.9 | -1.1
C[C@@H]1CN([C@H](C)CO)C(=O)Cc2cc(NC(=O)Nc3ccc4c(c3)OCO4)ccc2O[C@@H]1CN(C)Cc1ccc(-c2ccccc2)cc1 | -28.7 | -0.4 | 61.6*
C[C@@H]1CN([C@H](C)CO)C(=O)c2cccc(NC(=O)C3CC3)c2O[C@@H]1CN(C)Cc1ccc(Oc2ccccc2)cc1 | -23.9 | . | -8.0
C[C@@H]1CN([C@@H](C)CO)C(=O)c2cccc(NC(=O)Nc3ccc(C(F)(F)F)cc3)c2O[C@H]1CN(C)S(=O)(=O)c1ccc(Cl)cc1 | -16.5 | -0.2 | 79.8*
COc1ccc(NC(=O)Nc2ccc3c(c2)C(=O)N([C@H](C)CO)C[C@H](C)[C@H](CN(C)C(=O)Nc2ccc(C(F)(F)F)cc2)OCCCC[C@H](C)O3)cc1 | . | 0.9 | .
O=C(CCCCCC(=O)Nc1ccccc1O)N/N=C/c1ccc(Br)cc1 | -0.2 | . | -0.5
[N-]=[N+]=NC[C@H](Cc1ccccc1)NC(=O)c1ccccc1 | . | -1.2 | .
C[C@H](CO)N1C[C@H](C)[C@@H](CN(C)C(=O)Nc2cccc3ccccc23)Oc2ccc(NC(=O)Cn3cnnn3)cc2C1=O | 8.9 | -0.7 | -9.8
C[C@H](CO)N1C[C@H](C)[C@H](CN(C)Cc2ccc(Cl)c(Cl)c2)Oc2c(NC(=O)Nc3ccc(F)cc3)cccc2C1=O | -11.2 | . | 0.0

Assay outcomes: PubChem BioAssay, Broad Institute
